Here are results for twelve compounds from ChEMBL document CHEMBL1133975, “Isoxazolyl, oxazolyl, and thiazolylpropionic acid derivatives as potent alpha(4)beta(1) integrin antagonists” (Bioorg Med Chem Lett, 2001).

Assay [1] addresses T1, Integrin alpha-4/beta-1 (Homo sapiens, UniProt P05556+P13612). Briefly: Inhibition of Alpha4-beta1 integrin in Jurkat cells (Not active). Format: cell-based. In outline:
(§1)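 Calcein-labelled Jurkat cells were allowed to bind human recombinant sVCAM-1 in the presence of serial dilutions of compound, giving IC50. Values are means ± standard error of the number of independent experiments.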

The target in assay [2] is T1, Integrin alpha-4/beta-1. Briefly: Inhibition of Alpha4-beta1 integrin in Jurkat cells. Format: cell-based. An outline of the steps: as §1
Assay [3] deals with T1, Integrin alpha-4/beta-1. Briefly: Inhibition of VCAM binding to Alpha4-beta1 integrin of human eosinophil cell. Format: protein-complex assay.
Assay [4] has as its target T1, Integrin alpha-4/beta-1. Briefly: Inhibition of human recombinant sVCAM-1 binding to alpha4-beta1 integrin (VLA-4) in ELISA. It is filed as protein-complex assay.

Molecules are shown by their SMILES.

T1 sequence (P05556 whole entry): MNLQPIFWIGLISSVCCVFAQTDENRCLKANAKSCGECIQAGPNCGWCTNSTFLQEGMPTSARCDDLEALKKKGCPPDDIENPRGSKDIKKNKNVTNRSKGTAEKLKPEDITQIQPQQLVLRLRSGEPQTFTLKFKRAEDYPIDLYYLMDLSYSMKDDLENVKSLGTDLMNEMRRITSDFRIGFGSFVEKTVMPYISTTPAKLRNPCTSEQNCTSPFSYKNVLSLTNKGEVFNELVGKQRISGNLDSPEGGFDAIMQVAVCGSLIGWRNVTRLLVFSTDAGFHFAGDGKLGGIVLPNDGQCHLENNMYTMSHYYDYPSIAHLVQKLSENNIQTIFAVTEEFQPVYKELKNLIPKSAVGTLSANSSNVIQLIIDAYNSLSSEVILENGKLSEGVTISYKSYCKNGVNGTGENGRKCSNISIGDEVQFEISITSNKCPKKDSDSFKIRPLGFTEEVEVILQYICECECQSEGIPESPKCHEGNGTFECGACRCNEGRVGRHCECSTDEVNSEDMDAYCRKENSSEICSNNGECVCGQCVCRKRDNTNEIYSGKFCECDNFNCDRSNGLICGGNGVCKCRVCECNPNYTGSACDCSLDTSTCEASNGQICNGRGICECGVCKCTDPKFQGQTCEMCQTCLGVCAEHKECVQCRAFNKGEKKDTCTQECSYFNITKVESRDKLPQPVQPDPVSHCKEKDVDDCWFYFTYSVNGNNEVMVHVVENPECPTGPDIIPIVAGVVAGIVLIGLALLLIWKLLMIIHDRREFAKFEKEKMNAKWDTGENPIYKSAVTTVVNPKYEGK
T1 sequence (P13612 whole entry): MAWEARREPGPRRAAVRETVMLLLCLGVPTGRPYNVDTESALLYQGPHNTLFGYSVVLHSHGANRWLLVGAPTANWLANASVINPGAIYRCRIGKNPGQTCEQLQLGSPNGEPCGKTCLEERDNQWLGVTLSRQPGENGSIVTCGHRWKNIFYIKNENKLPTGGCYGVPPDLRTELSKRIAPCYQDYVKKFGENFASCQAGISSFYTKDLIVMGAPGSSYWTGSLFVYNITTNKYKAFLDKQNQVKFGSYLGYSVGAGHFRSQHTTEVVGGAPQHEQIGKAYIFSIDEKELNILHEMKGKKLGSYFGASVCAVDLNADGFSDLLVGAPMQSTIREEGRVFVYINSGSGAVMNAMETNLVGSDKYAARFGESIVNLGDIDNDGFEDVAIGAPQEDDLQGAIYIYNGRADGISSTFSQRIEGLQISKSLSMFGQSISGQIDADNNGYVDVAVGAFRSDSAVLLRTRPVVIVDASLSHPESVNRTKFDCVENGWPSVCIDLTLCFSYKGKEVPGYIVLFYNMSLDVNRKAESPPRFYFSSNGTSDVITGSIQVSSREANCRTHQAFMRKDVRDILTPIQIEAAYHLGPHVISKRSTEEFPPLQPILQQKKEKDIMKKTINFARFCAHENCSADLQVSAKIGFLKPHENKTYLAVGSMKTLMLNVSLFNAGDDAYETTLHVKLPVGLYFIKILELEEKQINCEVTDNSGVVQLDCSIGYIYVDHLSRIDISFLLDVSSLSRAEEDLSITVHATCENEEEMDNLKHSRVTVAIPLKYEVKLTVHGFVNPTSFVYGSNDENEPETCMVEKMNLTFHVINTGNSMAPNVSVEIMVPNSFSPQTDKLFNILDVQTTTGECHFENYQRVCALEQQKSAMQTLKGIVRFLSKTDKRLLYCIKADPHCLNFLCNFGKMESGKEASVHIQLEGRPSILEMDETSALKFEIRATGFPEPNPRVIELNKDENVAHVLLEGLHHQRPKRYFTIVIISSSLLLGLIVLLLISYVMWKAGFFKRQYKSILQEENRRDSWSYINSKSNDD

`Cc1ccccc1NC(=O)Nc1ccc(CC(=O)N[C@@H](CC(C)C)c2cc(-c3cccc(C(=O)O)c3)on2)cc1`: at Integrin alpha-4/beta-1 [1], the IC50 (in general, the concentration that inhibits the measured activity by half) was “Not Active”.

Consider `Cc1ccccc1NC(=O)Nc1ccc(CC(=O)N[C@@H](CC(C)C)C2=NOC(CCC(=O)O)C2)cc1` (stereo partly drawn), for which the half-maximal inhibitory concentration (IC50) is 88 nM on Integrin alpha-4/beta-1 [2] and 495 nM at Integrin alpha-4/beta-1 [3]. Consider `Cc1ccccc1NC(=O)Nc1ccc(CC(=O)N[C@@H](CC(C)C)c2cc(CCC(=O)O)on2)cc1`, for which the 50% inhibitory concentration (IC50) worked out at 27 nM against Integrin alpha-4/beta-1 [2] and 143 nM at Integrin alpha-4/beta-1 [3].

For `Cc1ccccc1NC(=O)Nc1ccc(CC(=O)N[C@@H](CC(C)C)c2ncc(CCC(=O)O)s2)cc1`, the values for the IC50 on Integrin alpha-4/beta-1 [2] and on Integrin alpha-4/beta-1 [3] were 16 nM and 180 nM, respectively.

On Integrin alpha-4/beta-1 [2], `Cc1ccccc1NC(=O)Nc1ccc(CC(=O)N[C@@H](CC(C)C)c2ncc(CC(=O)O)s2)cc1` came in with an IC50 of 2400 nM. As to `Cc1ccccc1NC(=O)Nc1ccc(CC(=O)N[C@@H](CC(C)C)c2ncc(CCC(=O)O)o2)cc1`, the values for the IC50 against Integrin alpha-4/beta-1 [2] and on Integrin alpha-4/beta-1 [3] were 45 nM and 171 nM, respectively. For `COc1cc(CC(=O)N[C@@H](CC(C)C)c2cc(CCC(=O)O)on2)ccc1NC(=O)Nc1ccccc1C`, the results for the concentration for half-maximal inhibition (IC50) against Integrin alpha-4/beta-1 [2] and at Integrin alpha-4/beta-1 [3] were 0.69 nM and 1 nM, respectively. `Cc1ccccc1NC(=O)Nc1ccc(CC(=O)N[C@@H](CC(C)C)c2ncc(CCC(N)=O)s2)cc1`: the IC50 entry at Integrin alpha-4/beta-1 [4] is listed as “Not Active”. For `Cc1ccccc1NC(=O)Nc1ccc(CC(=O)N[C@@H](CC(C)C)C2=NOC(CCC(=O)O)(CCC(=O)O)C2)cc1`, the IC50 at Integrin alpha-4/beta-1 [2] came to 67 nM; on Integrin alpha-4/beta-1 [3], 347 nM. On to `Cc1ccccc1NC(=O)Nc1ccc(CC(=O)N[C@@H](CC(C)C)c2nc(CCC(=O)O)cs2)cc1`, for which the concentration for half-maximal inhibition (IC50) against Integrin alpha-4/beta-1 [2] was determined as 2040 nM.

Regarding `Cc1ccccc1NC(=O)Nc1ccc(CC(=O)N[C@@H](CC(C)C)c2cc(CCCC(=O)O)on2)cc1`, the half-inhibitory concentration (IC50) on Integrin alpha-4/beta-1 [2] came to 1800 nM. Take `Cc1ccccc1NC(=O)Nc1ccc(CC(=O)N[C@@H](CC(C)C)c2cc(-c3ccccc3C(=O)O)on2)cc1`: the IC50 entry at Integrin alpha-4/beta-1 [1] was “Not Active”.
